iPSC survival up: hiPSC single-cell survival enhancement; ATPlite luminescence; 100% = ROCK inhibitor wells, 0% = DMSO; survival enhancement, % at 20 µM; 0.044% of 360,000 active; in the data active = survival enhancement above about 18%;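 note: cells exposed to compounds for 16 hours before the ATP read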
E coli Lon inh: E. coli protease La inhibition; AID 602123; purified E. coli Lon protease, fluorescence polarization; inhibition, % at 7.94 µM; 0.42% of 360,000 active; P0A9M0; in the data active = inhibition above about 13%, passing the limit was not always enough;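 note: 0% = enzyme with probe and DMSO and 100% = no enzyme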
SKN-1 inh: C. elegans SKN-1 inhibition. C. elegans VP596 Pgst-4::GFP/RFP ratio, acrylamide-induced, 24 h. inhibition, % at 21.8 µM. 0.49% of 360,000 active. AID 624304;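 active = interference check ratio from 0.5 to 1.5 plus GFP to RFP signal ratio inhibition reaching or exceeding a fixed threshold, cut at about 30% in these data, passing the limit was not always enough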
PREPL inh: inhibits the human prolyl oligopeptidase-like enzyme; Q4J6C6; recombinant PREPL, fluorescence polarization activity-based probe; inhibition, % at 5.96 µM; 0.68% of 320,000 active; AID 2751;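 note: 0% = enzyme with DMSO and 100% = wells lacking enzyme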
Target sequence (Q4J6C6 whole entry, looked up): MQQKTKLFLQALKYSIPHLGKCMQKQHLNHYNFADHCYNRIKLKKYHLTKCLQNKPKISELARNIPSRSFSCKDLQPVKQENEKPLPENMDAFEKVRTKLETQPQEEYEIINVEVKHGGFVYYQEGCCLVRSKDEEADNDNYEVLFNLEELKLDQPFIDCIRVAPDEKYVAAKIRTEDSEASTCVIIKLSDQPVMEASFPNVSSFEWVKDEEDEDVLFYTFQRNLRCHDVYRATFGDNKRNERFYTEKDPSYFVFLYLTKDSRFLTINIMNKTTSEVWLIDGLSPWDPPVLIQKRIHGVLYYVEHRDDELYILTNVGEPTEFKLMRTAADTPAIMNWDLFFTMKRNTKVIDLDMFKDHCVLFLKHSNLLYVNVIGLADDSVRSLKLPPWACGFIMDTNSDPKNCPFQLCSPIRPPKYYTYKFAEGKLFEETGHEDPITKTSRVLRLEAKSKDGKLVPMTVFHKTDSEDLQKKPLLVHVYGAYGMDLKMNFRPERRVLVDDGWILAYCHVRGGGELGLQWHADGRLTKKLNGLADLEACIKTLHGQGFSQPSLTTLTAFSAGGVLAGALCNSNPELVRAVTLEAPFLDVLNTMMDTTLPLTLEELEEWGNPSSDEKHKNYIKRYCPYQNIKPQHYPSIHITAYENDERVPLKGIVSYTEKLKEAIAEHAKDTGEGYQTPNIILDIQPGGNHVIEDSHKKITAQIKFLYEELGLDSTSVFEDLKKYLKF
TbMetRS inhib: Trypanosoma brucei MetRS inhibition; purified T. brucei MetRS, ATP depletion, Kinase-Glo luminescence; inhibition, % at 11.9 µM; 0.4% of 360,000 active; AID 624268;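 active = inhibition above a per-plate cutoff of the control wells' mean inhibition plus 3 SD, cut at about 5.5% in these data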;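 note: 0% = DMSO wells median and 100% = median of wells with control inhibitor compound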
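Material: parasite MetRS enzyme / Replication: singlicate, one well per compound / Signal: luminescence of leftover ATP / Schedule: 2 h aminoacylation at 25 °C after 15 min preincubation / Medium: HEPES-MgCl2-KCl buffer plus DTT, spermine, BSA, pyrophosphatase / Doses: 11.9 µM single point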
MT1-MMP act inh: MT1-MMP (human) activation inhibition | HT1080 RFP-PRO-GFP cells, GFP/RFP ratio fluorescence, overnight; percent of plate control window, DMSO zero | GFP/RFP ratio change, % at 20 µM | 0.061% of 360,000 active;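 active = GFP/RFP ratio change of at least 30% with cell ATP level not reduced by more than half and red fluorescence within 50% of control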
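Assay system: HT1080 cells carrying an RFP-PRO-GFP reporter | Dosing: Single dose of 20 µM compound, 1% DMSO final | Incubation: Cells overnight before dosing, compound overnight, 37 °C, 5% CO2 | Evaluation: GFP/RFP fluorescence ratio | Control set: DMSO and RFP-L50D-GFP cell wells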
PREPL inh cf: confirmation of human PREPL enzyme inhibitors; 67% of 2,000 active; inhibition, % at 5.96 µM; shares compounds with PREPL inh; recombinant PREPL, fluorescence polarization activity probe;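 note: 0% = protein with DMSO and 100% = wells lacking protein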
* hit, by the source's call. Rows were chosen to be rich in hits. Some 1.8% of all compounds tested hit in one or more screens of this group. Cut-off read from the data, not from the text of the source, unless noted: active = inhibition above about 43%; inactive = the rest.

How did CC(C)C[C@@H](CN1CCCC1CN1C(=S)NC[C@@H]1Cc1ccccc1)N1C[C@H](Cc2ccccc2)N(CC2CCCCCC2)C1=S (some centres undefined) do in these assays?
iPSC survival up: -1.0; E coli Lon inh: -10.3; SKN-1 inh: -4.4; TbMetRS inhib: 0.5; MT1-MMP act inh: 3.9

Results for CC(C)[C@H](NC(=O)c1ccc([N+](=O)[O-])cc1Cl)C(=O)N1CCN(C/C=C/c2ccccc2)CC1 ?
iPSC survival up: -1.6; E coli Lon inh: 1.7; SKN-1 inh: 6.9; PREPL inh: 46.9*; TbMetRS inhib: -0.1; MT1-MMP act inh: 0.8; PREPL inh cf: 39.5

How did O=C(CSc1n[nH]c(=O)n1-c1cccnc1)Nc1ccccc1 do in these assays?
iPSC survival up: 0.0; E coli Lon inh: 12.7; SKN-1 inh: -2.7; PREPL inh: 0.3; TbMetRS inhib: -0.7; MT1-MMP act inh: -0.5

How did CC(=O)Nc1ccc(NC(=O)C(C)OC(=O)C(C)SCC(=O)Nc2ccc(C)cc2)cc1 (centres undefined) do in these assays?
iPSC survival up: -0.3; E coli Lon inh: -0.5; SKN-1 inh: 14.6; PREPL inh: 10.0; TbMetRS inhib: 0.0; MT1-MMP act inh: 2.4

Results for O=C1c2oc3ccccc3c(=O)c2C(c2cccs2)N1CCCN1CCOCC1 (centres undefined) ?
iPSC survival up: 0.2; E coli Lon inh: 12.1; SKN-1 inh: 3.9; PREPL inh: 9.7; TbMetRS inhib: 0.0; MT1-MMP act inh: -7.5

What do the screens show for `CCCCC(CC)C(=O)Nc1cc(C(=O)NCCC)ccc1N1CCC2(CC1)CC(c1ccccc1)=NO2` (centres undefined)?
iPSC survival up: -0.5; E coli Lon inh: 4.6; SKN-1 inh: 13.2; PREPL inh: 50.4*; TbMetRS inhib: -0.1; MT1-MMP act inh: -3.5; PREPL inh cf: 55.4*

How did CCOC(=O)c1ccc(N2C(=O)CC(N3CCOCC3)C2=O)cc1 (centres undefined) do in these assays?
iPSC survival up: 1.1; E coli Lon inh: -5.4; SKN-1 inh: -3.3; PREPL inh: -2.8; TbMetRS inhib: 0.0; MT1-MMP act inh: -0.9

What do the screens show for `Cc1ccc(S(=O)(=O)NCC(=O)OCC(=O)N(CCC#N)c2ccccc2)cc1`?
iPSC survival up: 2.5; E coli Lon inh: -6.2; SKN-1 inh: -16.2; PREPL inh: 46.8*; TbMetRS inhib: 0.2; MT1-MMP act inh: 1.8; PREPL inh cf: 38.5

Results for COc1ccc(-c2c(-c3ccccc3OC)sc3ccccc23)cc1C=O ?
iPSC survival up: -2.0; E coli Lon inh: -2.5; SKN-1 inh: 29.8; PREPL inh: -1.7; TbMetRS inhib: -0.3; MT1-MMP act inh: 2.3

What do the screens show for `O=c1cc(CN2CCN(Cc3ccccc3)CC2)c2cc(O)ccc2o1`?
iPSC survival up: -0.4; E coli Lon inh: -3.9; SKN-1 inh: -1.4; PREPL inh: 4.5; TbMetRS inhib: -0.2; MT1-MMP act inh: 4.2

What do the screens show for `Cc1ccccc1-c1nc(CN2CCC(C(=O)N3CCN(c4ccccn4)CC3)CC2)c(C)o1`?
iPSC survival up: 2.9; E coli Lon inh: -9.6; SKN-1 inh: -6.5; PREPL inh: 49.3*; TbMetRS inhib: -0.4; MT1-MMP act inh: 0.8; PREPL inh cf: 43.0

How did Cc1ccc(NC(=O)c2ccc3c(c2)N(CC(=O)N2CCCCC2)C(=O)C(C)(C)O3)cc1 do in these assays?
iPSC survival up: -2.3; E coli Lon inh: 7.2; SKN-1 inh: -7.7; PREPL inh: 48.5*; TbMetRS inhib: 0.9; MT1-MMP act inh: 3.5; PREPL inh cf: 40.1

How did CC1CCCCN1C(=O)CN1CCC(c2nc3ccc(Cl)cc3[nH]2)CC1 (centres undefined) do in these assays?
iPSC survival up: -0.5; E coli Lon inh: -6.4; SKN-1 inh: 3.8; PREPL inh: 5.5; TbMetRS inhib: 3.4; MT1-MMP act inh: -6.7

How did CCN1/C(=C/c2ccc3ccccc3[n+]2CC)C=Cc2ccccc21 do in these assays?
iPSC survival up: -4.5; E coli Lon inh: -6.3; SKN-1 inh: 78.4; PREPL inh: 46.8*; TbMetRS inhib: -1.8; MT1-MMP act inh: 66.3; PREPL inh cf: 49.3*

How did CC(C)(CN=C1NS(=O)(=O)c2ccccc21)CNC(=O)CN1C(=O)c2ccccc2C1=O do in these assays?
iPSC survival up: -1.1; E coli Lon inh: 8.5; SKN-1 inh: 0.0; PREPL inh: 12.7; TbMetRS inhib: -0.3; MT1-MMP act inh: -3.0

What do the screens show for `CCCNC(=O)c1ccc2c(=O)c(O)c(-c3ccc(Cl)c([N+](=O)[O-])c3)[nH]c2c1`?
iPSC survival up: -1.7; E coli Lon inh: 13.6; SKN-1 inh: -0.7; PREPL inh: 14.1; TbMetRS inhib: -0.4; MT1-MMP act inh: 19.6

What do the screens show for `CN(Cc1ccccc1)C(=O)CN1C(=O)c2ccccc2C1=O`?
iPSC survival up: -0.1; E coli Lon inh: -4.9; SKN-1 inh: 1.0; PREPL inh: -5.1; TbMetRS inhib: 1.1; MT1-MMP act inh: 0.6

How did Cc1ccccc1OCCC(=O)Nc1ccc(N2CCOCC2)cc1N1CCOCC1 do in these assays?
iPSC survival up: -0.2; E coli Lon inh: -4.7; SKN-1 inh: 2.6; PREPL inh: 43.3*; TbMetRS inhib: -0.4; MT1-MMP act inh: -1.8; PREPL inh cf: 43.0

How did CC1=Nc2nc(N3CCCCCC3)c(C#N)c3c4c(nc(c23)N1)N(c1ccc2ccccc2c1)C(=O)C4 do in these assays?
iPSC survival up: 0.8; E coli Lon inh: -7.6; SKN-1 inh: -2.4; PREPL inh: 63.1*; TbMetRS inhib: 0.0; MT1-MMP act inh: -2.7; PREPL inh cf: 60.6*

How did O=C(C[n+]1ccc(C(=O)N/N=C/c2ccc(Cl)cc2Cl)cc1)c1ccccc1 do in these assays?
iPSC survival up: -1.7; E coli Lon inh: 0.0; SKN-1 inh: -1.3; PREPL inh: 45.0*; TbMetRS inhib: 0.6; MT1-MMP act inh: 6.2; PREPL inh cf: 24.2

Results for Fc1ccc2[nH]c3c(N4CCN(c5ccccc5)CC4)ncnc3c2c1 ?
iPSC survival up: 1.5; E coli Lon inh: -4.5; SKN-1 inh: 18.5; PREPL inh: 61.9*; TbMetRS inhib: 2.7; MT1-MMP act inh: -0.1; PREPL inh cf: 47.7*

Results for COc1ccc(C(=O)Nc2ccc(-c3ccc(C)o3)cc2)cc1S(=O)(=O)N1CCOCC1 ?
iPSC survival up: -0.8; E coli Lon inh: 3.1; SKN-1 inh: -31.1; PREPL inh: 62.9*; TbMetRS inhib: -1.2; MT1-MMP act inh: 10.2; PREPL inh cf: 37.4

Bioassay records deposited in PubChem BioAssay by several laboratories.
